Experimental data from ChEMBL document CHEMBL5370680, “Design and Biological Evaluation of Piperazine-Bearing Nitrobenzamide Hypoxia/GDEPT Prodrugs: The Discovery of CP-506” (ACS Med Chem Lett, 2023).

Experiments:
HCT-116 [1] = assay: Antiproliferative activity against wild type human HCT-116 cells assessed as cell growth inhibition measured after 4 hrs; format: functional, cell-based; conditions: HCT-116, 4 h
How it was run: (§1)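 Monolayer antiproliferative assay using wild-type cells and isogenic lines transfected with AKR1C3 or E. coli NfsA. Cells exposed to prodrug for 4 h, then regrown for 5 days. IC50 is 50% growth inhibition versus untreated controls. Mean values reported, CV <20%.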

HCT-116 [2] = assay: Antiproliferative activity against human HCT-116 cells expressing AKR1C3 assessed as cell growth inhibition measured after 4 hrs; format: functional, cell-based; conditions: HCT-116, 4 h; how it was run: as §1
HCT-116 [3] = assay: Antiproliferative activity against human HCT-116 cells expressing NfsA of Escherichia coli assessed as cell growth inhibition measured after 4 hrs; format: functional; conditions: HCT-116, 4 h; how it was run: as §1
[4] = Selectivity ratio of IC50 for antiproliferative activity against wild type human HCT-116 cells to IC50 for antiproliferative activity against human HCT-116 cells expressing AKR1C3; format: functional; conditions: time 4 hrs
How it was run: (§2)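 Ratio of mean IC50 in non-transfected wild-type cells to mean IC50 in the AKR1C3- or NfsA_Ec-transfected line. IC50 is from a 4 h prodrug exposure and 5 days' regrowth.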

[5] = Selectivity ratio of IC50 for antiproliferative activity against wild type human HCT-116 cells to IC50 for antiproliferative activity against human HCT-116 cells expressing NfsA of Escherichia coli; format: functional; conditions: time 4 hrs; how it was run: as §2
NCI-H1299 [6] = assay: Antiproliferative activity against wild type human NCI-H1299 cells assessed as cell growth inhibition measured after 4 hrs; format: functional, cell-based; conditions: NCI-H1299, 4 h; how it was run: as §1
NCI-H1299 [7] = assay: Antiproliferative activity against human NCI-H1299 cells expressing AKR1C3 assessed as cell growth inhibition measured after 4 hrs; format: functional, cell-based; conditions: NCI-H1299, 4 h; how it was run: as §1
NCI-H1299 [8] = assay: Antiproliferative activity against human NCI-H1299 cells expressing NfsA of Escherichia coli assessed as cell growth inhibition measured after 4 hrs; format: functional; conditions: NCI-H1299, 4 h; how it was run: as §1
[9] = Selectivity ratio of IC50 for antiproliferative activity against wild type human NCI-H1299 cells to IC50 for antiproliferative activity against human NCI-H1299 cells expressing AKR1C3; format: functional; conditions: time 4 hrs; how it was run: as §2
[10] = Selectivity ratio of IC50 for antiproliferative activity against wild type human NCI-H1299 cells to IC50 for antiproliferative activity against human NCI-H1299 cells expressing NfsA of Escherichia coli; format: functional; conditions: time 4 hrs; how it was run: as §2
HCT-116 [11] = assay: Antiproliferative activity against human HCT-116 cells in three-dimensional cell culture multicellular layer expressing NfsA of Escherichia coli assessed as fold change in plating efficiency at 10 uM; format: functional
How it was run: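 Mixed MCLs of wild-type HCT116 with 3% NfsA_Ec-expressing cells, against 100% wild-type MCLs, exposed to 10 μM prodrug. Clonogenic plating efficiency measured. Fold change is the plating-efficiency ratio between wild-type and transfected MCLs. ≥3 independent experiments.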

HCT-116 [12] = assay: Antiproliferative activity against human HCT-116 cells in three-dimensional cell culture multicellular layer expressing AKR1C3 assessed as fold change in plating efficiency at 10 uM; format: functional
How it was run: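 100% AKR1C3-expressing HCT116 MCLs, against wild-type HCT116 MCLs, exposed to 10 μM prodrug. Clonogenic plating efficiency measured. Fold change is the plating-efficiency ratio between wild-type and transfected MCLs. ≥3 independent experiments.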

[13] = Octanol/water partition coefficient, log D of the compound at pH 7.4; format: physicochemical
How it was run: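 Octanol–water partition coefficient by shake-flask method at pH 7.4.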

SiHa [14] = assay: Antiproliferative activity against human SiHa cells assessed as inhibition of cell growth incubated for 4 hrs under aerobic condition and measured after 5 days regrowth under aerobic condition; format: functional, cell-based
How it was run: (§3)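 Low-density monolayer antiproliferative assay. Cells exposed to prodrug for 4 h under aerobic or anoxic conditions, then regrown aerobically for 5 days. IC50 is the concentration giving 50% growth inhibition versus untreated controls. Mean values reported, CV <20%.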

SiHa [15] = assay: Antiproliferative activity against human SiHa cells assessed as inhibition of cell growth incubated for 4 hrs under anoxic condition and measured after 5 days regrowth under aerobic condition; format: functional, cell-based; how it was run: as §3
[16] = Selectivity ratio of IC50 for antiproliferative activity against human SiHa cells assessed as inhibition of cell growth under aerobic condition to IC50 for antiproliferative activity against human SiHa cells assessed as inhibition of cell growth under anoxic condition; format: functional
How it was run: (§4)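 Hypoxic cytotoxicity ratio is aerobic IC50 divided by anoxic IC50. Each IC50 comes from a 4 h drug exposure under aerobic or anoxic conditions, followed by 5 days' aerobic regrowth, relative to untreated controls.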

HCT-116 [17] = assay: Antiproliferative activity against human HCT-116 cells assessed as inhibition of cell growth incubated for 4 hrs under aerobic condition and measured after 5 days regrowth under aerobic condition; format: functional, cell-based; how it was run: as §3
HCT-116 [18] = assay: Antiproliferative activity against human HCT-116 cells assessed as inhibition of cell growth incubated for 4 hrs under anoxic condition and measured after 5 days regrowth under aerobic condition; format: functional, cell-based; how it was run: as §3
[19] = (§5) Selectivity ratio of IC50 for antiproliferative activity against human HCT-116 cells assessed as inhibition of cell growth under aerobic condition to IC50 for antiproliferative activity against human HCT-116 cells assessed as inhibition of cell growth under anoxic condition; format: functional; how it was run: as §4
HCT-116 [20] = assay: Antiproliferative activity against human HCT-116 cells overexpressing cytochrome P450 oxidoreductase assessed as inhibition of cell growth incubated for 4 hrs under anoxic condition and measured after 5 days regrowth under aerobic condition; format: functional, cell-based; how it was run: as §3
HCT-116 [21] = assay: Antiproliferative activity against human HCT-116 cells overexpressing cytochrome P450 oxidoreductase assessed as inhibition of cell growth incubated for 4 hrs under aerobic condition and measured after 5 days regrowth under aerobic condition; format: functional, cell-based; how it was run: as §3
[22] = as §5, with “cells overexpressing cytochrome P450 oxidoreductase” for “cells”; format: functional; how it was run: as §4
[23] = Toxicity in NIH-III nude mouse xenografted with human HCT-116 cells expressing NfsA of Escherichia coli assessed as body weight loss at 1000 micromol/kg, ip BID; format: organism-based; conditions: in vivo, at 1000 µmol/kg
HCT-116 [24] = assay: Antiproliferative activity against human HCT-116 cells in three-dimensional cell culture multicellular layers assessed as log cell killing under anoxic condition at 100 uM; format: functional
How it was run: (§6)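 HCT116 three-dimensional multicellular layers exposed to 100 μM prodrug under aerobic or anoxic conditions. Clonogenic survivors per MCL counted. Log cell kill = log CS(control) − log CS(treated). Mean of ≥3 independent experiments.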

HCT-116 [25] = assay: Antiproliferative activity against human HCT-116 cells in three-dimensional cell culture multicellular layers assessed as log cell killing under aerobic condition at 100 uM; format: functional; how it was run: as §6
[26] = Toxicity in NIH-III nude mouse xenografted with human HCT-116 cells expressing NfsA of Escherichia coli assessed as body weight loss at 1000 micromol/kg, ip BID measured on day 6; format: organism-based; conditions: in vivo, 144 h, at 1000 µmol/kg, time 6 day
[27] = Toxicity in NIH-III nude mouse xenografted with human HCT-116 cells expressing NfsA of Escherichia coli assessed as body weight loss at 1000 micromol/kg, ip BID measured on day 16; format: organism-based; conditions: in vivo, 384 h, dose 1000 µmol/kg, time 16 day
[28] = Metabolic stability in mouse liver microsome assessed as half life in presence of NADPH by LC-MS/MS analysis; format: ADME; conditions: liver microsomes
How it was run: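 Male mouse hepatic microsomes incubated with prodrug for 30 min, with or without NADPH cofactor. Percentage of parent compound remaining tracked from triplicate incubations. Half-life estimated from this loss.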

Structure (SMILES) | IC50 (HCT-116 [1]) | IC50 (HCT-116 [2]) | IC50 (HCT-116 [3]) | Ratio IC50 [4] | Ratio IC50 [5] | IC50 (NCI-H1299 [6]) | IC50 (NCI-H1299 [7]) | IC50 (NCI-H1299 [8]) | Ratio IC50 [9] | Ratio IC50 [10] | fold change (FC) (HCT-116 [11]) | fold change (FC) (HCT-116 [12]) | logD [13] | IC50 (SiHa [14]) | IC50 (SiHa [15]) | Ratio IC50 [16] | IC50 (HCT-116 [18]) | IC50 (HCT-116 [20]) | IC50 (HCT-116 [21]) | Ratio IC50 [22] | further results
CS(=O)(=O)OCCN(CCBr)c1c(C(=O)NCCO)cc([N+](=O)[O-])cc1[N+](=O)[O-] | 66 µM | 1.1 µM | 0.016 µM | 60 | 4125 | 114 µM | 7.4 µM | 0.048 µM | 15 | 2375 | 29 | 100500 | 1 | 19 µM | 2.7 µM | 7 | 2.5 µM | 0.14 µM | 41 µM | 293 | IC50 (HCT-116 [17]): 38 µM; Ratio IC50 [19]: 15
CCN1CCN(C(=O)c2cc(N(CCBr)CCBr)c(S(=O)(=O)CC)cc2[N+](=O)[O-])CC1 | 95 µM | 62 µM | 0.186 µM | 1.5 | 511 | 67 µM | 54 µM | 0.552 µM | 1.2 | 121 | 5178 | 0.9 | 2.1 | 253 µM | 23 µM | 11 | 27 µM | 2.8 µM | 60 µM | 21 | Activity [23]: < 10%; LCK (HCT-116 [24]): 0.016; LCK (HCT-116 [25]): 2.3; Activity [26]: <= 7%; Activity [27]: Non-Toxic; IC50 (HCT-116 [17]): 142 µM; Ratio IC50 [19]: 5.3
CCS(=O)(=O)c1cc([N+](=O)[O-])c(C(=O)N2CCN(C(C)C)CC2)cc1N(CCBr)CCBr | 65 µM | 70 µM | 0.496 µM | 0.9 | 131 | 49 µM | 67 µM | 0.685 µM | 0.7 | 73 | 351 | 0.9 | 2.5 | – | – | – | – | – | – | – | –
CCN1CCN(C(=O)c2cc(N(CCBr)CCOS(C)(=O)=O)c(S(=O)(=O)CC)cc2[N+](=O)[O-])CC1 | – | – | – | – | – | – | – | – | – | – | – | – | 1 | > 300 µM | 15 µM | >20 | 18 µM | 2.8 µM | 122 µM | 44 | LCK (HCT-116 [24]): 0.016; LCK (HCT-116 [25]): 2.3
CCN1CCN(C(=O)c2cc(N(CCBr)CCBr)c(S(C)(=O)=O)cc2[N+](=O)[O-])CC1 | 77 µM | 49 µM | 0.104 µM | 1.6 | 740 | 71 µM | 71 µM | 0.175 µM | 1 | 406 | 825 | 1.2 | 1.7 | 164 µM | 10 µM | 16 | 21 µM | 0.66 µM | 54 µM | 82 | Activity [23]: < 10%; LCK (HCT-116 [24]): 0.016; LCK (HCT-116 [25]): 2.3; half-life [28]: 6.05 min; Activity [26]: <= 7%; Activity [27]: Non-Toxic; IC50 (HCT-116 [17]): 145 µM; Ratio IC50 [19]: 6.9
CN1CCN(C(=O)c2cc(N(CCBr)CCOS(C)(=O)=O)c(S(C)(=O)=O)cc2[N+](=O)[O-])CC1 | – | – | – | – | – | – | – | – | – | – | – | – | 0.3 | 561 µM | 47 µM | 12 | 23 µM | 1.6 µM | 139 µM | 87 | LCK (HCT-116 [24]): 0.016; LCK (HCT-116 [25]): 2.3; IC50 (HCT-116 [17]): 368 µM; Ratio IC50 [19]: 16
CN1CCN(C(=O)c2cc(N(CCBr)CCBr)c(S(C)(=O)=O)cc2[N+](=O)[O-])CC1 | 102 µM | 70 µM | 0.089 µM | 1.5 | 1146 | 98 µM | 102 µM | 0.154 µM | 1 | 636 | 1531 | 1.1 | 1.4 | 241 µM | 16 µM | 15 | 24 µM | 0.88 µM | 82 µM | 93 | LCK (HCT-116 [24]): 0.016; LCK (HCT-116 [25]): 2.3; IC50 (HCT-116 [17]): 160 µM; Ratio IC50 [19]: 6.6
CC(C)N1CCN(C(=O)c2cc(N(CCBr)CCBr)c(S(C)(=O)=O)cc2[N+](=O)[O-])CC1 | 61 µM | 53 µM | 0.132 µM | 1.2 | 462 | 59 µM | 69 µM | 0.287 µM | 0.9 | 206 | 1943 | 0.9 | 1.9 | – | – | – | – | – | – | – | –
CCS(=O)(=O)c1cc([N+](=O)[O-])c(C(=O)N2CCN(C)CC2)cc1N(CCBr)CCBr | 83 µM | 73 µM | 0.231 µM | 1.1 | 359 | 85 µM | 58 µM | 0.546 µM | 1.5 | 156 | 709 | 1.1 | 2.2 | – | – | – | – | – | – | – | –
CCN1CCN(C(=O)c2cc(N(CCBr)CCOS(C)(=O)=O)c(S(C)(=O)=O)cc2[N+](=O)[O-])CC1 [CP-506] | – | – | – | – | – | – | – | – | – | – | – | – | 0.6 | 459 µM | 22 µM | 21 | 14 µM | 1.2 µM | 112 µM | 93 | LCK (HCT-116 [24]): 0.016; LCK (HCT-116 [25]): 2.3; half-life [28]: 41.2 min; IC50 (HCT-116 [17]): 288 µM; Ratio IC50 [19]: 21
